How the values were obtained:
pSTAT3 homodimer [1] = test: van't Hoff analysis of pSTAT3 monomer-dimer equilibrium by HMQC; format: binding, human; details: 25-45 °C, 700 MHz
Method in brief: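 His-tagged pSTAT3 (127-711), co-expressed with tyrosine kinase in E. coli TKB1, deuterated with Ile Cδ1 methyl 13CH3 labeling, in deuterated 10 mM MES pH 5.5, 2 mM TCEP, 0.03% sodium azide, 100% D2O. 2D 1H-13C HMQC at 700 MHz at 25, 30, 32, 34, 36, 38, 40 and 45 °C. Keq is the population ratio of exchanging species (a) and (b); ΔH0 and ΔS0 come from a linear fit of ln(Keq) vs 1/T.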

pSTAT3 = test: 13C SQ-CPMG relaxation dispersion; design: species or system human; details: 35 °C, 600 and 700 MHz, ~170 μM pSTAT3
pSTAT3 homodimer [2] = test: NMR CSP of pSTAT3 dimer versus uSTAT3; format: binding, human; details: 2D 13C-1H HMQC, 25 °C
I568F STAT3 = test: NMR CSP of I568F STAT3 relative to WT; design: species or system human; details: 2D 13C-1H HMQC Ile spectra

Molecule | ΔS° of monomer-dimer equilibrium (I568 and I654) (pSTAT3 homodimer [1]; residues I568 (LD) and I654 (SH2)) [cal/mol•K] | ΔS° of monomer-dimer equilibrium (I653 and I711) (pSTAT3 homodimer [1]; residues I653 and I711) [cal/mol•K] | change in Rex of I568, pSTAT3 dimer versus pY904-bound uSTAT3 (pSTAT3) | CSPs of pSTAT3 dimer (pSTAT3 homodimer [2]) | CSP of I568F mutant relative to WT (I568F STAT3)
pSTAT3: Tyr-705-phosphorylated STAT3 (protein, phosphotyrosine at 705; left off: His6, C-terminal, state not stated) GQANHPTAAVVTEKQQMLEQHLQDVRKRVQDLEQKMKVVENLQDDFDFNYKTLKSQGDMQDLNGNNQSVTRQKMQQLEQMLTALDQMRRSIVSELAGLLSAMEYVQKTLTDEELADWKRRQQIACIGGPPNICLDRLENWITSLAESQLQTRQQIKKLEELQQKVSYKGDPIVQHRPMLEERIVELFRNLMKSAFVVERQPCMPMHPDRPLVIKTGVQFTTKVRLLVKFPELNYQLKIKVCIDKDSGDVAALRGSRKFNILGTNTKVMNMEESNNGSLSAEFKHLTLREQRCGNGGRANCDASLIVTEELHLITFETEVYHQGLKIDLETHSLPVVVISNICQMPNAWASILWYNMLTNNPKNVNFFTKPPIGTWDQVAEVLSWQFSSTTKRGLSIEQLTTLAEKLLGPGVNYSGCQITWAKFCKENMAGKGFSFWVWLDNIIDLVKKYILALWNEGYIMGFISKERERAILSTKPPGTFLLRFSESSKEGGVTFTWVEKDISGKTQIQSVEPYTKQQLNNMSFAEIIMGYKIMDATNILVSPLVYLYPDIPKEEAFGKYCRPESQEHPEADPGSAAPYLKTKFI | 47.0 ± 3.7 | 42.2 ± 1.6 | Larger increases in the Rex of I568 were observed for the dimeric pSTAT3 than for pY904-bound uSTAT3 | Additional CSPs unique to pSTAT3 were observed at I653 and I711 | 
I568F: HIES associated STAT3 mutation in the LD (protein, left off: His6, C-terminal, state not stated) GQANHPTAAVVTEKQQMLEQHLQDVRKRVQDLEQKMKVVENLQDDFDFNYKTLKSQGDMQDLNGNNQSVTRQKMQQLEQMLTALDQMRRSIVSELAGLLSAMEYVQKTLTDEELADWKRRQQIACIGGPPNICLDRLENWITSLAESQLQTRQQIKKLEELQQKVSYKGDPIVQHRPMLEERIVELFRNLMKSAFVVERQPCMPMHPDRPLVIKTGVQFTTKVRLLVKFPELNYQLKIKVCIDKDSGDVAALRGSRKFNILGTNTKVMNMEESNNGSLSAEFKHLTLREQRCGNGGRANCDASLIVTEELHLITFETEVYHQGLKIDLETHSLPVVVISNICQMPNAWASILWYNMLTNNPKNVNFFTKPPIGTWDQVAEVLSWQFSSTTKRGLSIEQLTTLAEKLLGPGVNYSGCQITWAKFCKENMAGKGFSFWVWLDNFIDLVKKYILALWNEGYIMGFISKERERAILSTKPPGTFLLRFSESSKEGGVTFTWVEKDISGKTQIQSVEPYTKQQLNNMSFAEIIMGYKIMDATNILVSPLVYLYPDIPKEEAFGKYCRPESQEHPEADPGSAAPYLKTKFI |  |  |  |  | significant CSP relative to WT protein in all structured domains of STAT3, from the CCD to SH2

From article PMC4767637 (Journal of molecular biology, 2016)
